Published values collected from several papers.
Each line is one published result; the experiments were not run side by side.
IGF1R: Insulin-like growth factor 1 receptor (IGF1R, Homo sapiens, UniProt P08069)
IGF1R phosphorylated: Insulin-like growth factor 1 receptor, phosphorylated (IGF1R, Homo sapiens, UniProt P08069)

COc1cc2ncnc(Nc3ccc(Oc4ccccc4)cc3C)c2cc1OC
inhibition (IGF1R; enzyme activity, inhibitor; 1 µM): 1%

CS(=O)(=O)Nc1cccc(-c2csc(NC(=O)CSc3nc4nccnc4c(=O)n3CCc3ccccc3)n2)c1
inhibition (IGF1R; enzyme activity, inhibitor; 10 µM): 5%

CCCS(=O)(=O)Nc1ccc(F)c(C(=O)c2c[nH]c3ncc(-c4ccc(Cl)cc4)cc23)c1F
inhibition (IGF1R; enzyme activity, inhibitor; 1 µM): < 10%

CN1CC(Oc2cnc(C#N)cc2-c2ccn3nc(NC(=O)C4CC4)cc3c2)C1
inhibition (IGF1R; enzyme activity, inhibitor; 1 µM): 9%

Nc1ncnc2occ(-c3ccc(NC(=O)Nc4cc(C(F)(F)F)ccc4F)cc3)c12
remaining signal (IGF1R; cell-free assay; 20 µM): 13%

Cc1c(NC(=O)c2cc(C(N)=O)nc3cc(F)ccc23)c(C(F)(F)F)nn1Cc1ccc(C#N)cc1
remaining binding (IGF1R; cell-free assay, competition with immobilised ligand; 1 µM): 100%

CNCc1ccc(-c2cc(-c3nc(-c4ccc(S(=O)(=O)C(C)C)cc4)cnc3N)on2)cc1
inhibition (IGF1R; enzyme activity, inhibitor; 0.4 µM): 0%

COc1cc(Nc2c(C#N)cnc3cc(OCCCN4CCN(C)CC4)c(OC)cc23)c(Cl)cc1Cl
remaining signal (IGF1R; cell-free assay; 0.5 µM): 91.5%

Cc1cc(-n2nc(Cc3cc(F)cc(C(F)(F)F)c3)nc2C)ccc1C(N)=O
remaining binding (IGF1R; cell-free assay, competition with immobilised ligand; 1 µM): 98%

CNc1cccc2cc(C(=O)Nc3ccc(C(=O)O)cc3)c(=O)[nH]c12
inhibition (IGF1R; enzyme activity, inhibitor; 10 µM): 5.2%

Cc1cc(NC(=O)c2cccc3cc(-c4cccc5[nH]nc(N)c45)ccc23)ccc1F
activity vs control (IGF1R phosphorylated; enzyme activity, inhibitor; 0.1 µM): 100%

CS(=O)(=O)N1CCCC(NC(=O)[C@H](CCC2CCCCC2)NC(=O)c2ccc(CNc3ncnc4c3nnn4-c3ccccc3)cc2)C1 (stereo partly drawn)
remaining binding (IGF1R; cell-free assay, competition with immobilised ligand; 0.1 µM): 100%

CCN(CC)CCNC(=O)c1c(C)[nH]c(/C=C2\C(=O)Nc3ccc(F)cc32)c1C
inhibition (IGF1R; enzyme activity, inhibitor; 10 µM): 81%

Nc1c(C(=O)NCc2ccc(C(=O)NCCCC3CCCCC3)cc2)cnn1-c1ccccc1
remaining binding (IGF1R; cell-free assay, competition with immobilised ligand; 0.1 µM): 98%

Cc1ccc(C(=O)NCc2ccsc2)cc1C#Cc1cn(C(C)C)c2ncnc(N)c12
activity vs control (IGF1R phosphorylated; enzyme activity, inhibitor; 1 µM): 136%

N#CCCc1ccc2c(c1)-c1[nH]c3ccc([N+](=O)[O-])cc3c1CC(=O)N2
remaining signal (IGF1R; cell-free assay; 0.5 µM): 92.2%

COc1cc2nccc(Oc3ccc(NC(=O)c4c5n(n(-c6ccc(F)cc6)c4=O)CCCC5)cc3)c2cc1OC
inhibition (IGF1R; enzyme activity, inhibitor; 0.1 µM): 16%

CNC(=O)c1ccc(Nc2ncc(C(F)(F)F)c(NCc3nccnc3N(C)S(C)(=O)=O)n2)cc1
remaining binding (IGF1R; cell-free assay, competition with immobilised ligand; 0.1 µM): 84%

Cc1ccc(NC(=O)c2ccc(C)c(C(F)(F)F)c2)cc1C#Cc1nn(C2CCC(O)CC2)c2ncnc(N)c12 (stereo not drawn)
remaining signal (IGF1R; cell-free assay; 10 µM): 66%

C[C@@H](c1cccc(C#N)c1)n1cc(Cl)cc(C(N)=O)c1=N
remaining binding (IGF1R; cell-free assay, competition with immobilised ligand; 1 µM): 96%

O=C1NC(=O)c2cc(Nc3ccc(F)cc3)c(Nc3ccc(F)cc3)cc21
remaining signal (IGF1R; cell-free assay; 0.5 µM): 102%
